ChEMBL document CHEMBL1156575, “Toward an optimal blood-brain barrier shuttle by synthesis and evaluation of peptide libraries” (J Med Chem, 2008)
Where a SMILES comes first, the peptide text is derived from it. [ ]: non-standard residue; d: D form. Tpi = O=C(O)[C@@H]1Cc2c([nH]c3ccccc23)CN1; NMeW = CN[C@@H](Cc1c[nH]c2ccccc12)C(=O)O; 2Nal = N[C@@H](Cc1ccc2ccccc2c1)C(=O)O; Dopa = N[C@@H](Cc1ccc(O)c(O)c1)C(=O)O; NMehPhe = CN[C@@H](CCc1ccccc1)C(=O)O; NMeF = CN[C@@H](Cc1ccccc1)C(=O)O; NMePhg = CN[C@H](C(=O)O)c1ccccc1; 3Pal = N[C@@H](Cc1cccnc1)C(=O)O; Tic = O=C(O)[C@@H]1Cc2ccccc2CN1; Phg = N[C@H](C(=O)O)c1ccccc1

Legend:
[1] = Membrane permeability assessed as passive transport after 4 hrs by PAMPA
[2] = Membrane permeability assessed as passive transport after 4 hrs by PAMPA in presence of 20% 1-propanol; assay type: ADME
In short: (§1)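 PAMPA-BBB model, 200 µM compound in pION buffer pH 7.4 with 20% 1-propanol in the donor well. Filter coated with phospholipid mix (20 mg/mL in dodecane); acceptor holds buffer plus 1-propanol. Incubated 4 h at room temperature, saturated humidity, orbital shaking 100 rpm. Donor and acceptor quantified by RP-HPLC. % transport at 4 h and Pe (eq 1) calculated; mean ± SD.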

HeLa = assay: Cytotoxicity against human HeLa cells at 25 to 100 uM after 24 hrs by MTT assay; assay type: functional, cell-based
In short: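 HeLa cells seeded at 7000 cells/well and grown 24 h, then given peptide in medium (solutions centrifuged first, as not fully soluble) at 25, 50 and 100 µM for 24 h at 37 °C. MTT added at 22 h (0.5 mg/mL final) for 2 h. Formazan dissolved in 2-propanol, A570 read after 45 min. Viability is % of untreated cells; mean ± SD.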

[3] = Stability in human serum after 12 hrs
[4] = Membrane permeability by PAMPA
[5] = Membrane permeability by PAMPA in presence of 20% 1-propanol; assay type: ADME; details: read-out: permeability; in short: as §1

| permeability [1] | Papp ([4]; permeability) | SMILES | also measured |
| --- | --- | --- | --- |
| 0% | – | NCCc1ccc(O)c(O)c1 [DOPAMINE] | permeability [2]: 0% |
| – | – | CC(=O)N(C)[C@@H](Cc1ccccc1)C(=O)N(C)[C@@H](Cc1ccccc1)C(=O)N(C)[C@@H](Cc1ccccc1)C(=O)N(C)[C@@H](Cc1ccccc1)C(N)=O (stereo in doubt; form 2) | Activity (HeLa): Not toxic; remaining at 12 h [3]: 91% |
| 3.7% | 1.8 ×10⁻⁶ cm/s | CC(=O)N(C)[C@@H](CCc1ccccc1)C(=O)N(C)[C@@H](Cc1ccccc1)C(=O)N(C)[C@@H](Cc1ccccc1)C(=O)N(C)[C@@H](Cc1ccccc1)C(N)=O (Ac-[NMehPhe][NMeF][NMeF][NMeF]-NH2) | – |
| 3.2% | 1.5 ×10⁻⁶ cm/s | CC(=O)N1Cc2[nH]c3ccccc3c2C[C@H]1C(=O)N(C)[C@@H](Cc1ccccc1)C(=O)N(C)[C@@H](Cc1ccccc1)C(=O)N(C)[C@@H](Cc1ccccc1)C(N)=O (Ac-[Tpi][NMeF][NMeF][NMeF]-NH2) | – |
| 16.8% | 8 ×10⁻⁶ cm/s | NC(=O)N1c2ccccc2C=Cc2ccccc21 [CARBAMAZEPINE] | Papp [5]: 12.8 ×10⁻⁶ cm/s; permeability [2]: 20.6% |
| 3.9% | 1.8 ×10⁻⁶ cm/s | CC(=O)N[C@@H](Cc1c[nH]c2ccccc12)C(=O)N(C)[C@@H](Cc1ccccc1)C(=O)N(C)[C@@H](Cc1ccccc1)C(=O)N(C)[C@@H](Cc1ccccc1)C(N)=O (Ac-W[NMeF][NMeF][NMeF]-NH2) | – |
| 3.6% | 1.8 ×10⁻⁶ cm/s | Cn1c(=O)c2c(ncn2C)n(C)c1=O [CAFFEINE] | Papp [5]: 1.8 ×10⁻⁶ cm/s; permeability [2]: 3.6% |
| 2.5% | 1.2 ×10⁻⁶ cm/s | CC(=O)N[C@@H](Cc1cccnc1)C(=O)N(C)[C@@H](Cc1ccccc1)C(=O)N(C)[C@@H](Cc1ccccc1)C(=O)N(C)[C@@H](Cc1ccccc1)C(N)=O (Ac-[3Pal][NMeF][NMeF][NMeF]-NH2) | – |
| 4.3% | 2 ×10⁻⁶ cm/s | CC(=O)N1Cc2ccccc2C[C@H]1C(=O)N(C)[C@@H](Cc1ccccc1)C(=O)N(C)[C@@H](Cc1ccccc1)C(=O)N(C)[C@@H](Cc1ccccc1)C(N)=O (Ac-[Tic][NMeF][NMeF][NMeF]-NH2) | – |
| 1.9% | 0.9 ×10⁻⁶ cm/s | CC(=O)N(C)[C@@H](Cc1ccccc1)C(=O)N(C)[C@@H](Cc1ccccc1)C(=O)N(C)[C@@H](Cc1ccccc1)C(=O)N(C)[C@@H](Cc1ccccc1)C(=O)O (Ac-[NMeF][NMeF][NMeF][NMeF]-OH) | – |
| 13.5% | 6.9 ×10⁻⁶ cm/s | CC(C)NCC(O)COc1cccc2ccccc12 (centres undefined) [PROPRANOLOL] | Papp [5]: 8.4 ×10⁻⁶ cm/s; permeability [2]: 14.9% |
| – | – | CC(=O)N[C@@H](Cc1ccc2ccccc2c1)C(=O)N(C)[C@@H](Cc1ccccc1)C(=O)N(C)[C@@H](Cc1ccccc1)C(=O)N(C)[C@@H](Cc1ccccc1)C(N)=O (Ac-[2Nal][NMeF][NMeF][NMeF]-NH2) | Activity (HeLa): Not toxic |
| 0% | – | N[C@@H](Cc1ccc(O)c(O)c1)C(=O)O [LEVODOPA] | permeability [2]: 0% |
| 2.9% | 1.4 ×10⁻⁶ cm/s | CC(=O)N(C)[C@@H](Cc1c[nH]c2ccccc12)C(=O)N(C)[C@@H](Cc1ccccc1)C(=O)N(C)[C@@H](Cc1ccccc1)C(=O)N(C)[C@@H](Cc1ccccc1)C(N)=O (Ac-[NMeW][NMeF][NMeF][NMeF]-NH2) | – |
| 4.6% | 2.2 ×10⁻⁶ cm/s | CN(C(=O)[C@@H]1Cc2ccccc2CN1)[C@@H](Cc1ccccc1)C(=O)N(C)[C@@H](Cc1ccccc1)C(=O)N(C)[C@@H](Cc1ccccc1)C(N)=O (H-[Tic][NMeF][NMeF][NMeF]-NH2) | – |
| 1.3% | 0.6 ×10⁻⁶ cm/s | CN(C(=O)[C@@H]1Cc2c([nH]c3ccccc23)CN1)[C@@H](Cc1ccccc1)C(=O)N(C)[C@@H](Cc1ccccc1)C(=O)N(C)[C@@H](Cc1ccccc1)C(N)=O (H-[Tpi][NMeF][NMeF][NMeF]-NH2) | – |
| 0% | – | CC(=O)N[C@H](C(=O)N(C)[C@@H](Cc1ccccc1)C(=O)N(C)[C@@H](Cc1ccccc1)C(=O)N(C)[C@@H](Cc1ccccc1)C(N)=O)c1ccccc1 (Ac-[Phg][NMeF][NMeF][NMeF]-NH2) | – |
| 1.5% | 0.7 ×10⁻⁶ cm/s | CC(=O)N(C)[C@H](C(=O)N(C)[C@@H](Cc1ccccc1)C(=O)N(C)[C@@H](Cc1ccccc1)C(=O)N(C)[C@@H](Cc1ccccc1)C(N)=O)c1ccccc1 (Ac-[NMePhg][NMeF][NMeF][NMeF]-NH2) | – |

| SMILES | permeability [1] | Papp ([4]; permeability) | also measured |
| --- | --- | --- | --- |
| CN(C(=O)[C@H](Cc1ccc2ccccc2c1)NC(=O)[C@@H](N)Cc1ccc(O)c(O)c1)[C@@H](Cc1ccccc1)C(=O)N(C)[C@@H](Cc1ccccc1)C(=O)N(C)[C@@H](Cc1ccccc1)C(N)=O (H-[Dopa][2Nal][NMeF][NMeF][NMeF]-NH2) | 0.7% | – | Papp [4]: 0.3 ×10⁻⁶ cm/s |
| CN(C(=O)[C@@H](N)Cc1ccc(O)c(O)c1)[C@@H](Cc1ccccc1)C(=O)N(C)[C@@H](Cc1ccccc1)C(=O)N(C)[C@@H](Cc1ccccc1)C(=O)N(C)[C@@H](Cc1ccccc1)C(N)=O (H-[Dopa][NMeF][NMeF][NMeF][NMeF]-NH2) | 2.4% | – | Papp [4]: 1.1 ×10⁻⁶ cm/s |
